Measured values reported in ChEMBL document CHEMBL1140506, “Molecular design of histone deacetylase inhibitors by aromatic ring shifting in chlamydocin framework” (Bioorg Med Chem, 2007).
Non-standard residues stand in square brackets, D forms with d. Residues, ends and D or L forms follow the SMILES beside them. Ahp(7-SS(2-pyridyl)) = N[C@@H](CCCCCSSc1ccccn1)C(=O)O; Aib = CC(C)(N)C(=O)O

Columns and labels:
[1] = species on record: Homo sapiens; assay: Selectivity for human HDAC4 over human HDAC1
How it was run: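 Selectivity calculated from IC50 values against FLAG-tagged human HDAC4 and HDAC1, each transiently expressed in 293T cells, anti-FLAG immunopurified and FLAG-peptide eluted. Ac-KGLGK(Ac)-MCA substrate, pH 8.0 Tris buffer with 0.1 mM DTT, 37 °C 30 min. Trypsin development, then AMC fluorescence read.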

[2] = Induction of wild-type p21 promoter activation in mink Mv1Lu cells after 18 hrs by luciferase assay relative to basal level; format: functional, Neovison vison
How it was run: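 Stable Mv1Lu clone (MFLL-9) carrying p21 promoter (2.4 kb genomic fragment)–luciferase reporter, G418-selected. Cells (1 × 10^5) plated 6 h, then exposed 18 h to various drug concentrations. Luciferase activity of lysates measured by luminometer, normalized to lysate protein; concentration giving 10-fold induction over basal level reported as EC1000.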

[3] = molecular target: Histone deacetylase 4 (Homo sapiens, UniProt P56524); assay: Inhibition of human HDAC4 expressed in 293T cells; format: cell-based
[4] = molecular target: Histone deacetylase 1 (Homo sapiens, UniProt Q13547); assay: Inhibition of human HDAC1 expressed in 293T cells; format: cell-based
[5] = molecular target: T1, Protein deacetylase HDAC6 (Mus musculus, UniProt Q9Z2V5); assay: Inhibition of mouse HDAC6 expressed in 293T cells; format: cell-based
T1 sequence (Q9Z2V5 whole entry): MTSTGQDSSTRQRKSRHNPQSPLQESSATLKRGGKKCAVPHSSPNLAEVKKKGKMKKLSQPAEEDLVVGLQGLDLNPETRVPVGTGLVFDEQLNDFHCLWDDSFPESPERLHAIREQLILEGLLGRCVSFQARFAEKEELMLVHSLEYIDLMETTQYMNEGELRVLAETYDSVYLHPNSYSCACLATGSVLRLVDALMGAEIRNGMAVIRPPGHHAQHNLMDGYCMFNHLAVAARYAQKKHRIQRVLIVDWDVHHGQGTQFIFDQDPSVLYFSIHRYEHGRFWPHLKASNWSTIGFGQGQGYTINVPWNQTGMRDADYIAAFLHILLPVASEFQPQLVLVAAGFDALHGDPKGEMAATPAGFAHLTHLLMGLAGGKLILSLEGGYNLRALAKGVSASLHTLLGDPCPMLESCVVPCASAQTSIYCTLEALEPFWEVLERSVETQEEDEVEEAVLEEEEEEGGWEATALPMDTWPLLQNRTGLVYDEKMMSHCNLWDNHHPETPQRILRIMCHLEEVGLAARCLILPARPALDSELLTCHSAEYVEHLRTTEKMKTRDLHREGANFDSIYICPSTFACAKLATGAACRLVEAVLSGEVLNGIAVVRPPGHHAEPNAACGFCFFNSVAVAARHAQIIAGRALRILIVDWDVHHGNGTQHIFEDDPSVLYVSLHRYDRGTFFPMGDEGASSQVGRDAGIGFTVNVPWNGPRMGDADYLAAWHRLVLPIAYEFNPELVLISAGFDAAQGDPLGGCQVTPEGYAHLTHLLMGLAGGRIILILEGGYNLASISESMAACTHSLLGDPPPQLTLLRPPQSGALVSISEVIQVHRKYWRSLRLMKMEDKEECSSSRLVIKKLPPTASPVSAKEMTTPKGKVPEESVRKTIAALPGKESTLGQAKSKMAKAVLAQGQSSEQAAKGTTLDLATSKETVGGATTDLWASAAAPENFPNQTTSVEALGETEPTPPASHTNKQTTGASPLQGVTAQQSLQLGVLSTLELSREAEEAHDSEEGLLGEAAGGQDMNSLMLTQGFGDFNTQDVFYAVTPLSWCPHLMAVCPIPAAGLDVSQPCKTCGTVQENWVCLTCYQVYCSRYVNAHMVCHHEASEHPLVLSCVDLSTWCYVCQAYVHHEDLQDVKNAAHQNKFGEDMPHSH

Chain of Histone deacetylase 1 (Q13547 whole entry): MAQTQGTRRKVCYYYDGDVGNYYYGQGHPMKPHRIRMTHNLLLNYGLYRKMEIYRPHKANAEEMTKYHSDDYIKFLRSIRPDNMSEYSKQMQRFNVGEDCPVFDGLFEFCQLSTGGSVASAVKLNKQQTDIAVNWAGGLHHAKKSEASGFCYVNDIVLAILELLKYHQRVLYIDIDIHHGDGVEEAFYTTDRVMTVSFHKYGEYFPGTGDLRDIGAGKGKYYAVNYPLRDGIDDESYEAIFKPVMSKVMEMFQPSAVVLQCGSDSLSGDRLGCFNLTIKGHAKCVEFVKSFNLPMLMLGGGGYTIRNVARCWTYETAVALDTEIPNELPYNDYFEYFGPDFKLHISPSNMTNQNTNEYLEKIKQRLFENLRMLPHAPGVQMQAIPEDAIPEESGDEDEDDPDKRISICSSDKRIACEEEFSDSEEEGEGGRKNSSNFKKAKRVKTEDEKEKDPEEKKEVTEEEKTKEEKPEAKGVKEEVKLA
Chain of Histone deacetylase 4 (P56524 whole entry): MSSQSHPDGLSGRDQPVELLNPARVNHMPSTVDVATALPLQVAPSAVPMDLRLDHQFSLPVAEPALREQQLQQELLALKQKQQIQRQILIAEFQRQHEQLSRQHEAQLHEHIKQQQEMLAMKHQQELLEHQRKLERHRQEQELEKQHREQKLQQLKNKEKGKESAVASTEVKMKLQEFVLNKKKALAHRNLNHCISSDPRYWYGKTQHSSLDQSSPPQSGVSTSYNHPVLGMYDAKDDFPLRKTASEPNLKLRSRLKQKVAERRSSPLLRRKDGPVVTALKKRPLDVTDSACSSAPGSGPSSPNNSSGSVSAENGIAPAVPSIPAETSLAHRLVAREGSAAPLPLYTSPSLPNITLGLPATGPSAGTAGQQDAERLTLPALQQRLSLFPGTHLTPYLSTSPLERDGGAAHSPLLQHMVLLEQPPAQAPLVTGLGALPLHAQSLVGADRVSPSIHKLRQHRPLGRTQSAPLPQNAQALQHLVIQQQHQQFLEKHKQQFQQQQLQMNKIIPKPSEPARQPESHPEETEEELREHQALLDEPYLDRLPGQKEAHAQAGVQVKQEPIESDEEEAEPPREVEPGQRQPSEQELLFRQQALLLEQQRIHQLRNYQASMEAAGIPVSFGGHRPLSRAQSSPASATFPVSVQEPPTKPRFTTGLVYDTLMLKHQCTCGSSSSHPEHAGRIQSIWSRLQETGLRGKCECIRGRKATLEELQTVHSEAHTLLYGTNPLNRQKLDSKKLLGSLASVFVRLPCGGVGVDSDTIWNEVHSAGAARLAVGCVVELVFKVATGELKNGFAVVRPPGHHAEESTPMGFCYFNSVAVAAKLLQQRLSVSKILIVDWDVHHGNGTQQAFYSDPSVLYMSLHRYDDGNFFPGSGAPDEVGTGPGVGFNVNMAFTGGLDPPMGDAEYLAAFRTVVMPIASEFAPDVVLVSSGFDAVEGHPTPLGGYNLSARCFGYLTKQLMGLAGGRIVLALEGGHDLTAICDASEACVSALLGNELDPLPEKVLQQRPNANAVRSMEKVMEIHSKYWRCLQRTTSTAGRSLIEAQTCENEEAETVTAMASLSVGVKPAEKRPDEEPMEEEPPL

Ratio IC50 [1] | IC50 [3] [nM] | IC50 [4] [nM] | IC50 [5] [nM] | SMILES | EC1000 [2] [nM]
1.9 | 2.7 | 5.3 | 43 | CC1(C)NC(=O)[C@H](CCCCCSSc2ccccn2)NC(=O)[C@H]2CCCN2C(=O)[C@H](CCCc2ccccc2)NC1=O | 110
1.6 | 4 | 6.4 | 26 | CC1(C)NC(=O)[C@H](CCCCCSSc2ccccn2)NC(=O)[C@H]2CCCN2C(=O)[C@H](CO)NC1=O | 580
1.8 | 5.2 | 9.4 | 43 | C[C@@H]1NC(=O)C(C)(C)NC(=O)[C@H](CCCCCSSc2ccccn2)NC(=O)[C@H]2CCCN2C1=O | 750
1.5 | 56 | 88 | 86 | CC1(C)NC(=O)[C@H](CCCCCSSc2ccccn2)NC(=O)[C@H]2CCCN2C(=O)[C@H](c2ccccc2)NC1=O | 7400
– | – | – | – | C[C@@H]1NC(=O)C(C)(C)NC(=O)[C@H](CCCCCSSc2ccccn2)NC(=O)[C@H]2Cc3ccccc3CN2C1=O [listing 1 of 2 here] | 200
1.1 | 2.4 | 2.7 | 12 | C[C@@H]1NC(=O)[C@@]2(CCc3ccccc32)NC(=O)[C@H](CCCCCSSc2ccccn2)NC(=O)[C@H]2CCCN2C1=O | 55
– | 4.2 | 4.7 | 29 | C[C@@H]1NC(=O)C(C)(C)NC(=O)[C@H](CCCCCSSc2ccccn2)NC(=O)[C@H]2Cc3ccccc3CN2C1=O [listing 2 of 2 here] | –
2.4 | 70 | 170 | 71 | C[C@@H]1NC(=O)[C@@](C)(Cc2ccccc2)NC(=O)[C@H](CCCCCSSc2ccccn2)NC(=O)[C@H]2CCCN2C1=O | 25600
1.2 | 1.6 | 2 | 8.8 | C[C@@H]1NC(=O)C2(Cc3ccccc3C2)NC(=O)[C@H](CCCCCSSc2ccccn2)NC(=O)[C@H]2CCCN2C1=O | 140
1.1 | – | – | – | C[C@H]1CN2Cc3ccccc3C[C@@H]2C(=O)N[C@@H](CCCCCSSc2ccccn2)C(=O)NC(C)(C)C(=O)N1 | –
1.4 | 25 | 36 | 33 | C[C@@H]1NC(=O)[C@]2(CCc3ccccc32)NC(=O)[C@H](CCCCCSSc2ccccn2)NC(=O)[C@H]2CCCN2C1=O | 2000
1.6 | 2.2 | 3.7 | 56 | C[C@@H]1NC(=O)[C@](C)(Cc2ccccc2)NC(=O)[C@H](CCCCCSSc2ccccn2)NC(=O)[C@H]2CCCN2C1=O | 550
1.9 | 3.2 | 6.2 | 36 | CC1(C)NC(=O)[C@H](CCCCCSSc2ccccn2)NC(=O)[C@H]2CCCN2C(=O)[C@H](CCc2ccccc2)NC1=O | 320
2.1 | 1.8 | 3.9 | 40 | CC1(C)NC(=O)[C@H](CCCCCSSc2ccccn2)NC(=O)[C@H]2CCCN2C(=O)[C@H](Cc2ccccc2)NC1=O (cyclo([Aib]F[dP][Ahp(7-SS(2-pyridyl))])) | 45
2 | 1.6 | 3.2 | 24 | CC1(C)NC(=O)[C@H](CCCCCSSc2ccccn2)NC(=O)[C@H]2CCCN2C(=O)[C@H](COCc2ccccc2)NC1=O | 72
